Assay [1] has as its system HT-29. Put plainly: Induction of apoptosis in human HT-29 cells assessed as early apoptotic cells at 5 uM after 48 hrs by Annexin V-FITC/propidium iodide staining-based flow cytometric analysis (reference value: 0.07%). It counts as functional.
Assay [2] deals with HT-29. Briefly: Antimigratory activity in human HT-29 cells after 72 hrs by wound healing assay. In kind it is functional, cell-based. Put shortly:
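HT-29 cells plated 48 h before scratching; treated with 0, 0.31, 0.63, 1.25, 2.5 and 5 µM under normoxia; wound imaged by inverted microscope at 0 h and 72 h.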

In assay [3] the test system is HT-29. Briefly: Cell cycle arrest in human HT-29 cells assessed as accumulation at G0/G1 phase at 2.5 uM after 48 hrs by RNase/propidium iodide staining-based flow cytometric analysis (reference value: 70.48%). It counts as functional.
The subject of assay [4] is HT-29. Put plainly: Antimigratory activity in human HT-29 cells at 1.25 to 2.5 uM after 24 hrs by transwell assay. In kind it is functional, cell-based.
Assay [5] deals with HT-29. Put plainly: Cytotoxicity against human HT-29 cells after 96 hrs under normoxic condition by MTT assay. The settings on record: Homo sapiens, HT-29, 96 h; read-out: IC50. In kind it is functional, cell-based. Put shortly:
(§1)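 MTT viability assay in HT-29 (high CA IX) and MDA-MB-231 (normal CA IX) cells under normoxic and hypoxic conditions; IC50 values reported.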

The subject of assay [6] is HT-29. Put plainly: Cytotoxicity against human HT-29 cells after 96 hrs under hypoxic condition by MTT assay. In kind it is functional, cell-based. Particulars: Homo sapiens, HT-29, 96 h; read-out: IC50. Put shortly:
as §1

For assay [7], the system named is MDA-MB-231. Put plainly: Cytotoxicity against human MDA-MB-231 cells after 96 hrs under normoxic condition by MTT assay. It counts as functional, cell-based. The settings on record: Homo sapiens, MDA-MB-231, 96 h; read-out: IC50. A digest of the protocol:
as §1

For assay [8], the system named is HT-29. Briefly: Induction of mitochondrial membrane potential loss in human HT-29 cells at 20 uM measured after 3 hrs by Rh123 dye-based flow cytometric analysis. It counts as functional, cell-based. A digest of the protocol: (§2)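 HT-29 cells exposed to 20 µM for different times, stained with Rh123 for 40 min, trypsinised (0.25%), washed three times in PBS; mitochondrial membrane potential read by flow cytometry.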

In assay [9] the test system is HT-29. Put plainly: Cell cycle arrest in human HT-29 cells assessed as accumulation at G0/G1 phase at 20 uM after 48 hrs by RNase/propidium iodide staining-based flow cytometric analysis (reference value: 70.48%). In kind it is functional.
The test system of assay [10] is HT-29. Put plainly: Growth inhibition of human HT-29 cells pretreated with 10 uM liproxstatin-1 for 1 hr followed by 10 uM compound addition and measured after 72 hrs by MTT assay. In kind it is functional, cell-based.
For assay [11], the system named is HT-29. Briefly: Growth inhibition of human HT-29 cells pretreated with 5 to 40 uM liproxstatin-1 for 1 hr followed by 10 uM compound addition and measured after 48 hrs by MTT assay.
Assay [12] concerns HT-29. Put plainly: Induction of apoptosis in human HT-29 cells assessed as early apoptotic cells at 10 uM after 48 hrs by Annexin V-FITC/propidium iodide staining-based flow cytometric analysis (reference value: 0.07%). It counts as functional.
Assay [13] deals with HT-29. Put plainly: Induction of mitochondrial membrane potential loss in human HT-29 cells at 20 uM measured measured until 24 hrs by Rh123 dye-based flow cytometric analysis. It counts as functional, cell-based. Put shortly: as §2
The subject of assay [14] is HT-29. Put plainly: Induction of morphological changes in human HT-29 cells assessed as reduction in cell volume after 96 hrs. It counts as functional, cell-based.
The subject of assay [15] is MDA-MB-231. Put plainly: Cytotoxicity against human MDA-MB-231 cells after 96 hrs under hypoxic condition by MTT assay. It counts as functional, cell-based. Particulars: Homo sapiens, MDA-MB-231, 96 h; read-out: IC50. A digest of the protocol:
as §1

The test system of assay [16] is HT-29. Briefly: Induction of ferroptosis in human HT-29 cells at 10 uM after 72 hrs by MTT assay. It counts as functional, cell-based.
Assay [17] has as its system HT-29. Briefly: Cell cycle arrest in human HT-29 cells assessed as accumulation at G0/G1 phase at 5 uM after 48 hrs by RNase/propidium iodide staining-based flow cytometric analysis (reference value: 70.48%). It counts as functional.
Assay [18] has as its system HT-29. Put plainly: Induction of morphological changes in human HT-29 cells assessed as reduction in cell number after 96 hrs. In kind it is functional, cell-based.
Assay [19] concerns HT-29. Briefly: Cell cycle arrest in human HT-29 cells assessed as accumulation at sub-G1 phase at 10 uM by RNase/propidium iodide staining-based flow cytometric analysis. In kind it is functional. The settings on record: TDE = time-dependent effect. Put shortly: (§3)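 HT-29 cells exposed to 10 µM for different times (up to 72 h); sub-G1 fraction measured by flow cytometry.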

The test system of assay [20] is HT-29. Put plainly: Induction of apoptosis in human HT-29 cells assessed as early apoptotic cells at 2.5 uM after 48 hrs by Annexin V-FITC/propidium iodide staining-based flow cytometric analysis (reference value: 0.07%). It counts as functional.
Assay [21] deals with HT-29. Put plainly: Cell cycle arrest in human HT-29 cells assessed as accumulation at sub-G1 phase at 10 uM after 48 to 72 hrs by RNase/propidium iodide staining-based flow cytometric analysis. It counts as functional. A digest of the protocol:
as §3

Assay [22] deals with Carbonic anhydrase 9 (Homo sapiens) (UniProt Q16790). Briefly: Inhibition of carbonic anhydrase 9 in human HT-29 cells assessed as induction of cellular pH decrease at 10 uM after 24 hrs by BCECF-AM staining-based flow cytometric analysis. It counts as cell-based. A digest of the protocol: (§4)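 Intracellular pH in HT-29 cells exposed to 10 µM for 0, 3, 12 and 24 h: stained 40 min with BCECF-AM, trypsinised (0.25%), PBS-washed, fluorescence read by flow cytometry.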

Assay [23] concerns HT-29. Briefly: Cell cycle arrest in human HT-29 cells assessed as accumulation at sub-G1 phase at 10 uM up to 48 hrs by RNase/propidium iodide staining-based flow cytometric analysis. It counts as functional. Put shortly:
as §3

The target in assay [24] is Carbonic anhydrase 9 (Homo sapiens) (UniProt Q16790). Briefly: Inhibition of carbonic anhydrase 9 in human HT-29 cells assessed as induction of cellular pH decrease at 10 uM after 3 to 12 hrs by BCECF-AM staining-based flow cytometric analysis. It counts as cell-based. A digest of the protocol: as §4
The test system of assay [25] is HT-29. Put plainly: Cell cycle arrest in human HT-29 cells assessed as accumulation at G0/G1 phase at 10 uM after 48 hrs by RNase/propidium iodide staining-based flow cytometric analysis (reference value: 70.48%). It counts as functional.

Calls of active or inactive are those of the source. No cut-off for these calls is given here.

For the compound `Cc1c(Cl)c(=O)oc2cc(OCCn3cc(CO[C@H]4O[C@@H]5O[C@@]6(C)CC[C@H]7[C@H](C)CC[C@@H]([C@H]4C)[C@@]57OO6)nn3)ccc12`, the Activity with HT-29 [1] was 4.8%; with HT-29 [2], “Dose-dependent effect”; in the assay on HT-29 [3] it was 72.28%; with HT-29 [9], 82.22%; with HT-29 [12] it was 14.9%; with HT-29 [14], “Dose-dependent effect”. In addition, the Activity is 76.53% in the assay with HT-29 [17]; “Dose-dependent effect” with HT-29 [18]; “Tde” in the assay on HT-29 [19]; 1.7% in the assay on HT-29 [20]; “<=60%” with HT-29 [21]; 75.45% with HT-29 [25]. For the same compound, the result in the assay on HT-29 [4], in the assay on HT-29 [8] and in the assay with HT-29 [16] was Active. In addition, the IC50 in the assay on HT-29 [5] worked out at 1.88 µM; in the assay with HT-29 [6] it was 0.17 µM; in the assay with MDA-MB-231 [7] it was 18.4 µM; in the assay on MDA-MB-231 [15], 7.51 µM. Moreover, the “growth inhibition (GI)” value with HT-29 [10] and in the assay on HT-29 [11] was “inactive” each time. In addition, the outcome in the assay on HT-29 [13] and in the assay on HT-29 [23] was inactive. The inhibition result in assay [22] and in assay [24] was “Active” throughout.

As to `Cc1cc(=O)oc2cc(-n3cc(CCO[C@H]4O[C@@H]5O[C@@]6(C)CC[C@H]7[C@H](C)CC[C@@H]([C@H]4C)[C@@]57OO6)nn3)ccc12`, the IC50 in the assay on HT-29 [5] stood at 8.95 µM; with HT-29 [6] it was 10.9 µM; in the assay on MDA-MB-231 [7], 3.78 µM; in the assay with MDA-MB-231 [15], 9.96 µM.

As to `C[C@H]1[C@@H](OCc2cn(-c3ccc4c(C(F)(F)F)cc(=O)oc4c3)nn2)O[C@@H]2O[C@@]3(C)CC[C@H]4[C@H](C)CC[C@@H]1[C@@]24OO3`, the IC50 is 5.22 µM with HT-29 [5], 5.33 µM with HT-29 [6], above 100 µM with MDA-MB-231 [7] and 49.6 µM with MDA-MB-231 [15].

Take `C[C@H]1[C@@H](OCCOc2ccc3c(C(F)(F)F)cc(=O)oc3c2)O[C@@H]2O[C@@]3(C)CC[C@H]4[C@H](C)CC[C@@H]1[C@@]24OO3`: the IC50 in the assay on HT-29 [5] worked out at 54.8 µM; in the assay on HT-29 [6], 5.59 µM; in the assay on MDA-MB-231 [7], 15.2 µM; in the assay with MDA-MB-231 [15], 6.14 µM.

With `Cc1c(C)c2ccc(-n3cc(CCO[C@H]4O[C@@H]5O[C@@]6(C)CC[C@H]7[C@H](C)CC[C@@H]([C@H]4C)[C@@]57OO6)nn3)cc2oc1=O`, the IC50 was found to be 4.71 µM in the assay on HT-29 [5], 0.08 µM in the assay on HT-29 [6], 3.75 µM in the assay with MDA-MB-231 [7] and 3.58 µM in the assay on MDA-MB-231 [15].

As for `CC(=O)Nc1nnc(S(N)(=O)=O)s1` [ACETAZOLAMIDE], the IC50 in the assay with HT-29 [5], in the assay with HT-29 [6], in the assay on MDA-MB-231 [7] and in the assay with MDA-MB-231 [15] was above 100 µM throughout.
